Drawing on PMC5935509 (Bioactive Materials, 2017), this text covers cell viability for one compound.

A word on the cell viability: it is a per cent measure of how many cells are alive, often set against a control. A high value points to less harm to the cells.

This test relates to HeLa cells. The test can be described thus: Cytotoxicity measurement, CCK-8 cell viability assay. It counts as cell-based. The note with it: 24 h of incubation, mean, n = 4. The procedure, abridged: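 HeLa cells seeded at 10⁴ cells/well. For the combination arm, anticancer drug was added first (final 1, 10 or 100 µM), then self-assembling peptide at final 16 or 26 µM, charge-matched between peptides. Peptide-alone wells received the same peptide levels. After 24 h, drug and peptide were removed and viability read by CCK-8 absorbance at 450 nm. Four replicates, mean ± SD.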

As for `COc1cccc2c1C(=O)c1c(O)c3c(c(O)c1C2=O)C[C@@](O)(C(=O)CO)C[C@@H]3O[C@H]1C[C@H](N)[C@H](O)[C@H](C)O1` [DOX, Doxorubicin], the cell viability turned out to be 70% (1 μM DOX, K10 16 μM or K6 26 μM) and 18% (100 μM DOX).
